Active and inactive are the calls of the source. The calls are words filed in the database; no cut-off is given here.
Experiments:
[1] = test system: HT-29; experiment: Cytotoxicity against human HT-29 cells assessed as growth inhibition after 72 hrs by MTT assay; format: functional, cell-based; conditions: HT-29, 72 h
[2] = test system: CCRF-CEM; experiment: Cytotoxicity against human CEM cells assessed as growth inhibition after 72 hrs by MTT assay; format: functional, cell-based
[3] = test system: Jurkat; experiment: Cytotoxicity against human Jurkat cells assessed as growth inhibition after 72 hrs by MTT assay; format: functional, cell-based
[4] = Cytotoxicity against human SEM cells assessed as growth inhibition after 72 hrs by MTT assay; format: functional, cell-based
[5] = test system: MCF7; experiment: Cytotoxicity against human MCF7 cells assessed as growth inhibition after 72 hrs by MTT assay; format: functional, cell-based; conditions: MCF7, 72 h
[6] = test system: PBMC; experiment: Cytotoxicity against human resting PBMC assessed as growth inhibition after 72 hrs by MTT assay; format: cell-based
Summary of the method: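 Healthy-donor PBMC from Lymphoprep gradient, rested overnight in RPMI-1640/10% FBS; non-adherent cells at 5 × 10^5 cells/mL without PHA, treated 72 h with varying concentrations; viability by MTT; IC50 mean ± SEM, three separate experiments.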

[7] = test system: PBMC; experiment: Cytotoxicity against human PHA-stimulated PBMC assessed as growth inhibition after 72 hrs by MTT assay; format: functional, cell-based
[8] = Selectivity ratio of IC50 for human resting PBMC to IC50 for human CEM cells; format: ADME, cell-based, CCRF-CEM; conditions: resting PBMC versus CEM cells, read-out: Ratio IC50
[9] = test system: LoVo; experiment: Resistance ratio of IC50 for human LoVo/DX cells to IC50 for human LoVo cells; format: functional
Summary of the method: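 Ratio of IC50 in resistant line to IC50 in parental line (CEMVbl-100/CEM; LoVoDoxo/LoVo), each IC50 from 72 h MTT dose–response curves, ≥3 independent experiments.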

[10] = molecular target: Tubulin (Bos taurus) (UniProt Q6B856+Q862L2+Q862F3); experiment: Inhibition of bovine brain tubulin polymerization at 20 uM by turbidimetry
Summary of the method: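 Purified bovine brain tubulin (10 μM) preincubated with compound in glutamate buffer at 30 °C, cooled to 0 °C, GTP added, then warmed to 30 °C in cuvettes; assembly followed turbidimetrically; concentrations up to 20 μM.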

[11] = test system: HeLa; experiment: Induction of apoptosis in human HeLa cells assessed as increase in Bid protein expression at 1 uM after 24 hrs by Western blotting analysis; format: functional, cell-based
[12] = test system: HeLa; experiment: Induction of apoptosis in human HeLa cells assessed as increase in Bax protein expression at 1 to 2.5 uM after 24 to 48 hrs by Western blotting analysis; format: functional, cell-based
[13] = test system: HeLa; experiment: Induction of apoptosis in human HeLa cells assessed as increase in Bak protein expression at 1 to 2.5 uM after 24 to 48 hrs by Western blotting analysis; format: functional, cell-based
[14] = test system: HeLa; experiment: Cell cycle arrest in human HeLa cells assessed as reduction in S phase after 24 hrs by propidium iodide staining-based flow cytometry; format: functional
Summary of the method: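 HeLa cells in exponential growth (2.5 × 10^5) treated 24 h at various concentrations; ethanol-fixed (70%, ice-cold), lysed with RNase A/0.1% Triton X-100, PI-stained; DNA content by flow cytometry, phase percentages from DNA histograms.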

[15] = test system: HeLa; experiment: Induction of apoptosis in human HeLa cells at 0.62 to 5 uM after 24 to 48 hrs by Annexin V/FITC staining-based flow cytometry; format: functional, cell-based
Summary of the method: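 HeLa cells treated 24 or 48 h at indicated concentrations, then stained with annexin-V-FITC plus PI; flow cytometry with 488 nm excitation, 525 and 585 nm emission; live, early/late apoptotic and necrotic populations distinguished; means of three independent experiments.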

[16] = test system: HeLa; experiment: Induction of apoptosis in human HeLa cells assessed as cell viability at 2.5 uM after 48 hrs by MTT assay in presence of reduced glutathione; format: functional, cell-based
Summary of the method: (§1)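 HeLa cells exposed to 2.5 μM compound for 48 h with scavengers (NAC 100 μM, GSH 1 mM or DTT 1 mM, among others); viability by MTT; means ± SEM of four independent experiments, Student's t-test.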

[17] = test system: HeLa; experiment: Induction of apoptosis in human HeLa cells assessed as caspase activation at 2.5 uM after 48 hrs in presence of pan-caspase inhibitor z-VAD.fmk; format: functional, cell-based
Summary of the method: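 HeLa cells given 2.5 μM compound for 48 h with or without 100 μM z-VAD.fmk pan-caspase inhibitor; viability measured; means ± SEM of three independent experiments, Student's t-test.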

[18] = test system: HeLa; experiment: Induction of apoptosis in human HeLa cells assessed as reduction in Bcl-2 protein expression at 1 to 2.5 uM by Western blotting analysis; format: functional, cell-based; conditions: TDE = time-dependent effect
Summary of the method: (§2)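 HeLa cells treated at indicated concentrations and times; washed in cold PBS, lysed 30 min at 0 °C, cleared at 15 000 × g; 20 μg protein resolved on 7.5–15% gradient SDS-PAGE, blotted to PVDF, primary antibodies 2 h room temperature, peroxidase secondary 60 min, ECL detection; β-actin reprobe for loading.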

[19] = test system: HeLa; experiment: Induction of apoptosis in human HeLa cells assessed as caspase-3 activation at 1 to 2.5 uM by Western blotting analysis; format: functional, cell-based; conditions: TDE = time-dependent effect; summary of the method: as §2
[20] = test system: HeLa; experiment: Induction of apoptosis in human HeLa cells assessed as PARP cleavage after 24 to 48 hrs by Western blotting analysis; format: functional, cell-based; summary of the method: as §2
[21] = test system: HeLa; experiment: Induction of apoptosis in human HeLa cells assessed as PARP cleavage at 1 to 2.5 uM by Western blotting analysis; format: functional, cell-based; conditions: TDE = time-dependent effect; summary of the method: as §2
[22] = test system: HeLa; experiment: Induction of apoptosis in human HeLa cells assessed as cell viability at 2.5 uM after 48 hrs by MTT assay in presence of N-acetylcysteine; format: functional, cell-based; summary of the method: as §1
[23] = test system: HeLa; experiment: Induction of apoptosis in human HeLa cells assessed as caspase-9 activation at 1 to 2.5 uM after 24 to 48 hrs by Western blotting analysis; format: functional, cell-based; summary of the method: as §2
[24] = test system: HeLa; experiment: Induction of apoptosis in human HeLa cells assessed as reduction in Mcl-1 protein expression at 2.5 uM after 48 hrs by Western blotting analysis; format: functional, cell-based; summary of the method: as §2
[25] = test system: HeLa; experiment: Induction of DNA damage in human HeLa cells assessed as increase in gammaH2A.X protein expression at 1 to 2.5 uM after 24 hrs by Western blotting analysis; format: functional, cell-based
[26] = test system: HeLa; experiment: Induction of intracellular ROS generation in human HeLa cells after 1 to 6 hrs by H2DCFDA staining-based flow cytometry; format: functional, cell-based
Summary of the method: (§3)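 HeLa cells treated at various concentrations and times; ROS followed by flow cytometry with H2DCFDA or hydroethidine (HE, mainly superoxide).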

[27] = test system: HeLa; experiment: Induction of intracellular ROS generation in human HeLa cells at 1 to 5 uM after 1 to 6 hrs by hydroethidine staining-based flow cytometry; format: functional, cell-based; summary of the method: as §3
[28] = test system: HeLa; experiment: Induction of apoptosis in human HeLa cells assessed as mitochondrial depolarization at 1 to 5 uM after 12 hrs by JC-1 staining-based flow cytometry; format: functional, cell-based
[29] = test system: HeLa; experiment: Induction of apoptosis in human HeLa cells assessed as GSH depletion at 1 to 2.5 uM after 24 hrs by CMFDA staining-based flow cytometry in presence of N-acetylcysteine; format: functional, cell-based
Summary of the method: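 HeLa cells treated 24 h with compound, alone or with 100 μM NAC; harvested and loaded with 5 μM CMFDA, 30 min at 37 °C; intracellular GSH read as CMFDA fluorescence by flow cytometry; means ± SEM.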

Q: Which IC50 [1] does the source give for C=C(Br)C(=O)Nc1ccc(/C=C/C(=O)Nc2cc(OC)c(OC)c(OC)c2)cc1 here?
A: Its IC50 is 3700 nM.

Q: What about the IC50 [2] of the same compound?
A: Its IC50 is 25 nM.

Q: What about the IC50 [3] of the same compound?
A: Its IC50 is 410 nM.

Q: What about the IC50 [4] of the same compound?
A: Its IC50 is 110 nM.

Q: And the IC50 [5]?
A: The IC50 was 3000 nM.

Q: What about the IC50 [6] of the same compound?
A: The IC50 was 3500 nM.

Q: What about the IC50 [7] of the same compound?
A: Its IC50 is 240 nM.

Q: What about the selectivity ratio [8] of the same compound?
A: The selectivity ratio was 10.

Q: And the “Ratio IC50” value [9]?
A: Its value is 0.6.

Q: And the inhibition [10]?
A: The inhibition was “inactive”.

Q: And the Activity [11]?
A: The Activity was “inactive”.

Q: And the Activity [12]?
A: Its Activity is “inactive”.

Q: What about the Activity [13] of the same compound?
A: The Activity was “inactive”.

Q: And the Activity [14]?
A: The Activity was “Active”.

Q: What about the Activity [15] of the same compound?
A: Its Activity is “Active”.

Q: What about the Activity [16] of the same compound?
A: The Activity was “inactive”.

Q: And the Activity [17]?
A: Its Activity is “inactive”.

Q: What about the Activity [18] of the same compound?
A: The Activity was “tde”.

Q: And the Activity [19]?
A: Its Activity is “tde”.

Q: And the Activity [20]?
A: Its Activity is “Dose-dependent effect”.

Q: What about the Activity [21] of the same compound?
A: Its Activity is “tde”.

Q: What about the Activity [22] of the same compound?
A: The Activity was “inactive”.

Q: And the Activity [23]?
A: Its Activity is “inactive”.

Q: What about the Activity [24] of the same compound?
A: The Activity was “Active”.

Q: And the Activity [25]?
A: The Activity was “Active”.

Q: What about the Activity [26] of the same compound?
A: The Activity was “Dose-dependent effect”.

Q: What about the Activity [27] of the same compound?
A: The Activity was “inactive”.

Q: And the Activity [28]?
A: The Activity was “Active”.

Q: What about the Activity [29] of the same compound?
A: Its Activity is “inactive”.

Source: ChEMBL document CHEMBL3286242, “Design, synthesis and biological evaluation of arylcinnamide hybrid derivatives as novel anticancer agents” (Eur J Med Chem, 2014)
